Published values from different studies.
Protocols differ between the studies behind these lines.
Target: Ephrin type-B receptor 4 (EPHB4, Homo sapiens, UniProt P54760)

O=C(Nc1cnn(-c2csc(C(=O)NC3COC3)c2)c1)Nc1ccccc1Cl — remaining activity (enzyme activity; inhibitor; 5 µM): 97.8%
Cc1[nH]c(/C=C2\C(=O)Nc3ccc(F)cc32)c(C)c1C(=O)N[C@H]1CCN(C(=O)N(C)C)C1 — remaining activity (enzyme activity; inhibitor; 0.1 µM): 111%
O=C(NCc1ncc(C(F)(F)F)cc1Cl)c1ccc2c(c1)C1(CCS(=O)(=O)CC1)[C@H](C1CC1)N2S(=O)(=O)c1ccc(F)cc1 — remaining binding (cell-free assay; competition with immobilised ligand; 1 µM): 100%
Cc1ccc(Nc2nccc(N(C)c3ccc4c(C)n(C)nc4c3)n2)cc1S(N)(=O)=O — remaining signal (cell-free assay; 0.5 µM): 93.8%
Cc1nc(Cc2cccc(C(F)(F)F)c2)sc1-c1ccc(C(N)=O)nc1 — remaining binding (cell-free assay; competition with immobilised ligand; 1 µM): 100%
CC/C(=N\NC(=O)NCc1cccc(O)c1)c1ccc(O)c(C)c1O — inhibition (enzyme activity; inhibitor; 0.1 µM): 0.2%
COc1cc(/C=C/C(=O)CC(=O)/C=C/c2ccc(O)c(OC)c2)ccc1O — activity vs control (enzyme activity; inhibitor; 1 µM): 105%
FC(F)c1nc2ccccc2n1-c1nc(N2CCOCC2)nc(N2CCOCC2)n1 — remaining activity (enzyme activity; inhibitor; 10 µM): 105%
O=C1NC(=O)c2cc(Nc3ccc(F)cc3)c(Nc3ccc(F)cc3)cc21 — remaining signal (cell-free assay; 0.5 µM): 108%
C=CC(=O)Nc1cc(Nc2nccc(Nc3cc(Cl)c(F)cc3C(C)(C)O)n2)c(OC)cc1N1CC[C@@H](N(C)C)C1 — inhibition (enzyme activity; inhibitor; 1 µM): 7%
Cc1ccc(C(=O)NCc2ccsc2)cc1C#Cc1cn(C(C)C)c2ncnc(N)c12 — activity vs control (enzyme activity; inhibitor; 1 µM): 28%
CSc1nc(C)c(-c2ccnc(Nc3ccc(N4CCOCC4)cc3)c2)[nH]1 — inhibition (cell-free assay; inhibitor; 10 µM): 18.2%
Oc1ccc(-c2nc(-c3ccncc3)c(-c3ccc(F)cc3)[nH]2)cc1 — remaining signal (cell-free assay; 0.5 µM): 89%
CSc1cccnc1N1CCN(Cc2nc3ccccc3[nH]2)CC1 — remaining binding (cell-free assay; competition with immobilised ligand; 1 µM): 100%
O=C(Nc1cnn(-c2csc(C(=O)NC3COC3)c2)c1)Nc1c(F)cccc1Cl — remaining activity (enzyme activity; inhibitor; 5 µM): 98.1%
CN(C)CC#Cc1ccc(OCCCc2sc(N3CCc4cccc(C(=O)Nc5nc6ccccc6s5)c4C3)nc2C(=O)O)c(F)c1 — remaining binding (cell-free assay; competition with immobilised ligand; 1 µM): 100%
Cc1cc(NC(=O)c2cccc3cc(-c4cccc5[nH]nc(N)c45)ccc23)ccc1F — activity vs control (enzyme activity; inhibitor; 0.1 µM): 109%
Nc1cnc(N2CCc3cc(S(=O)(=O)Nc4c(F)cc(Cl)cc4F)cc(N4CCCC4=O)c32)nc1 — remaining binding (cell-free assay; competition with immobilised ligand; 1 µM): 100%
CC(C)(C)c1nc2c(s1)c1nc(N)ncc1c1ccc(NS(=O)(=O)c3c(F)cccc3F)c(F)c12 — remaining activity (enzyme activity; inhibitor; radiometric; 1 µM): 93%
COc1cc(Nc2cnc(C#N)c(O[C@H](C)CN(C)C)n2)ncc1-c1cnn(C)c1 — remaining activity (enzyme activity; inhibitor; radiometric; 1 µM): 96%
COc1cc2ncnc(Nc3ccc(Oc4ccccc4)c(C)c3C)c2cc1OC — inhibition (enzyme activity; inhibitor; 1 µM): 3%
CCCCNc1ncc2c(-c3ccc(F)cc3)nn(C[C@H]3CC[C@H](N)CC3)c2n1 — inhibition (target engagement in cells; inhibitor; chemoproteomics; 20 mM): 97.5%
CN([C@@H]1CCc2c(CC(=O)O)c3cc(S(C)(=O)=O)ccc3n2C1)S(=O)(=O)c1ccc(F)cc1 — remaining binding (cell-free assay; competition with immobilised ligand; 1 µM): 95%
CNCc1ccc(-c2cc(-c3nc(-c4ccc(S(=O)(=O)C(C)C)cc4)cnc3N)on2)cc1 — inhibition (enzyme activity; inhibitor; 2 µM): 10%
N#CCCc1ccc2c(c1)-c1[nH]c3ccc([N+](=O)[O-])cc3c1CC(=O)N2 — remaining signal (cell-free assay; 0.5 µM): 82.2%
O=C(N[C@H]1CCCCC/C=C\C2C[C@@]2(C(=O)O)NC(=O)[C@@H]2C[C@@H](Oc3ccncc3)CN2C1=O)OC1CCCC1 (stereo partly drawn) — remaining binding (cell-free assay; competition with immobilised ligand; 1 µM): 100%
Cn1c(=O)n(-c2ccc(C(C)(C)C#N)cc2)c2c3cc(-c4cnc5ccccc5c4)ccc3ncc21 — remaining activity (enzyme activity; inhibitor; 10 µM): 99%
Cc1cnc(NC2CCOCC2)nc1-n1cnc(C(=O)NC(CN)c2cc(F)cc(Cl)c2)c1 (stereo not drawn) — remaining activity (enzyme activity; inhibitor; radiometric; 1 µM): 89%
CS(=O)(=O)N1CCCC(NC(=O)[C@H](CCC2CCCCC2)NC(=O)c2ccc(CNc3ncnc4c3nnn4-c3ccccc3)cc2)C1 (stereo partly drawn) — remaining binding (cell-free assay; competition with immobilised ligand; 0.1 µM): 96%
CCN(CC)c1ccc(C2=NNC(=O)CC2C)cc1[N+](=O)[O-] (stereo not drawn) — remaining activity (enzyme activity; inhibitor; 10 µM): 100%
